In general, MIC refers to the smallest concentration in the dilution series that meets the test's criterion for growth inhibition.

The structures appear in SMILES notation. Values after ≈ are worked out from the molar mass of the structure shown.

Assay [1] relates to Staphylococcus aureus. In words: Antimicrobial activity against vancomycin-susceptible-, methicillin-resistant Staphylococcus aureus ATCC 33591 assessed as post-antibiotic effect at 10 times MIC pre-exposed to Telavancin for 1 hr by plate counting method. It is filed as functional. In a few lines: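 Direct colony suspensions (~5 × 10^6 CFU/ml) were exposed to 10× MIC for 1 h at 35°C with shaking in Mueller-Hinton broth, then diluted 1:1,000 to remove drug. Viable plate counts were taken before exposure, at 0 h, then every 2 h until turbidity reached McFarland 1. PAE = T − C, the time for counts to rise 1 log10 versus the unexposed control. Two separate experiments were run.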

Assay [2] concerns Staphylococcus aureus. Nature of the assay: Antimicrobial activity against vancomycin-susceptible-, methicillin-resistant Staphylococcus aureus 1307 assessed as time required to induce post antibiotic sub-MIC effect at 0.4 times MIC […] by plate counting method. It is filed as functional. In a few lines:
(§1)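 After 1 h preexposure to 10× MIC at 35°C and 1:1,000 dilution, cultures were split, and drug was re-added to final 0.2, 0.3 or 0.4× MIC, with a drug-free tube. Viable counts were taken every 2 h until McFarland 1 turbidity. Duration was derived from log10 CFU/ml versus time curves. Two experiments were run, each with a new inoculum.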

In assay [3] the test system is Enterococcus faecium. In words: Antimicrobial activity against Enterococcus faecium HMC 588 assessed as time required to induce sub-MIC effect at 0.4 times MIC exposed for 2 hrs by plate counting method. It is filed as functional. A digest of the protocol:
(§2)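 Unexposed Mueller-Hinton broth cultures (about 5 × 10^6 CFU/ml, 35°C) were handled as in the PA-SME set but without the 10× MIC pre-exposure. They were diluted 1:1,000, then given telavancin at final 0.2, 0.3 or 0.4× MIC, with a drug-free control. Viable counts were taken every 2 h until McFarland no. 1 turbidity. Effect duration comes from log10 CFU/ml-time plots; two separate experiments with new inocula.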

The test system of assay [4] is Staphylococcus aureus. Nature of the assay: Antimicrobial activity against vancomycin-susceptible-, methicillin-resistant Staphylococcus aureus 1306 assessed as time required to induce sub-MIC effect at 0.2 times MIC exposed for 2 hrs by plate counting method. Type of assay: functional. A digest of the protocol: (§3)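 Sub-MIC effect: cultures not preexposed to drug were diluted and handled as in the PA-SME procedure in Mueller-Hinton broth with final 0.2, 0.3 or 0.4× MIC, plus a drug-free control. Viable plate counts were taken every 2 h until McFarland 1 turbidity. Duration was derived from growth curves. Two experiments were run, each with a new inoculum.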

The subject of assay [5] is Enterococcus faecalis. In words: Antimicrobial activity against Enterococcus faecalis ATCC 29212 assessed as time required to induce sub-MIC effect at 0.4 times MIC exposed for 2 hrs by plate counting method. Type of assay: functional. A digest of the protocol: as §2
The test system of assay [6] is Staphylococcus aureus. Nature of the assay: Antimicrobial activity against vancomycin-susceptible-, methicillin-resistant Staphylococcus aureus ATCC 33591 by microdilution method. Type of assay: functional.
In assay [7] the test system is Staphylococcus aureus. Nature of the assay: Antimicrobial activity against vancomycin-susceptible-, methicillin-resistant Staphylococcus aureus ATCC 33591 assessed as time required to induce post antibiotic sub-MIC effect at 0.2 times MIC pre-exposed to Telavancin […] by plate counting method. Type of assay: functional. In a few lines:
as §1

For assay [8], the system named is Staphylococcus aureus. In words: Antimicrobial activity against heterogenous vancomycin-intermediate-, methicillin-resistant Staphylococcus aureus 618 assessed as time required to induce post antibiotic sub-MIC effect at 0.4 times MIC […] by plate counting method. It is filed as functional. A digest of the protocol: (§4)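 PAE was first induced with 10× MIC for 1 h at 35°C (inoculum about 5 × 10^6 CFU/ml, Mueller-Hinton broth) and ended by 1:1,000 dilution. Cultures were then split and given 0.2, 0.3 or 0.4× MIC, with one tube left without drug. Viable counts were taken before exposure, after dilution, then every 2 h until McFarland no. 1 turbidity. Two separate experiments, each with a new inoculum.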

In assay [9] the test system is Streptococcus agalactiae. In words: Antimicrobial activity against Streptococcus agalactiae HMC 5 assessed as post-antibiotic effect at 10 times MIC pre-exposed to Telavancin for 1 hr by plate counting method. It is filed as functional. A digest of the protocol:
(§5)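 Organisms were suspended in Mueller-Hinton broth from overnight blood agar colonies at about 5 × 10^6 CFU/ml. Cultures were exposed to telavancin at 10× MIC for 1 h at 35°C in a shaking water bath, then diluted 1:1,000 to remove the drug, with an untreated growth control. Viable counts were taken before exposure, at 0 h, then every 2 h until McFarland no. 1 turbidity. PAE = T − C, the time to a 1 log10 rise. Two experiments.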

The test system of assay [10] is Staphylococcus aureus. In words: Antimicrobial activity against heterogenous vancomycin-intermediate-, methicillin-resistant Staphylococcus aureus 873 assessed as time required to induce sub-MIC effect at 0.2 times MIC […] by plate counting method. Type of assay: functional. In a few lines: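 SME, viable plate count method: no prior drug exposure. About 5 × 10^6 CFU/ml in Mueller-Hinton broth at 35°C received 0.2, 0.3 or 0.4× MIC, alongside a drug-free tube. Counts were taken at the start, then every 2 h until McFarland no. 1 turbidity, as log10 CFU/ml against time. Two separate experiments, each with a new inoculum.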

In assay [11] the test system is Staphylococcus aureus. Nature of the assay: Antimicrobial activity against vancomycin-susceptible-, methicillin-resistant Staphylococcus aureus 1306 by microdilution method. Type of assay: functional.
The test system of assay [12] is Enterococcus faecium. In words: Antimicrobial activity against Enterococcus faecium HMC 588 assessed as post-antibiotic effect at 10 times MIC pre-exposed to Telavancin for 1 hr by plate counting method. It is filed as functional. A digest of the protocol: as §5
Assay [13] deals with Staphylococcus aureus. Nature of the assay: Antimicrobial activity against heterogenous vancomycin-intermediate-, methicillin-resistant Staphylococcus aureus 618 assessed as time required to induce post antibiotic sub-MIC effect at 0.2 times MIC pre-exposed to Telavancin […] by plate counting method. Type of assay: functional. A digest of the protocol:
as §4

For assay [14], the system named is Staphylococcus aureus. Nature of the assay: Antimicrobial activity against vancomycin-resistant-, methicillin-resistant Staphylococcus aureus 510 assessed as time required to induce post antibiotic sub-MIC effect at 0.2 times MIC pre-exposed to Telavancin for 1 hr by plate counting method.
Assay [15] relates to Enterococcus faecalis. In words: Antimicrobial activity against Enterococcus faecalis ATCC 29212 assessed as time required to induce post antibiotic sub-MIC effect at 0.3 times MIC […] by plate counting method. It is filed as functional. In a few lines:
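Mueller-Hinton broth cultures of about 5 × 10^6 CFU/ml were pre-exposed to telavancin at 10× MIC for 1 h at 35°C, then diluted 1:1,000. Telavancin was re-added to final 0.2, 0.3 or 0.4× MIC, alongside a drug-free tube. Viable counts were taken before exposure, after dilution, then every 2 h until McFarland no. 1 turbidity. Duration comes from log10 CFU/ml-versus-time plots; two separate experiments with fresh inocula.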

Assay [16] concerns Staphylococcus aureus. Nature of the assay: Antimicrobial activity against vancomycin-susceptible-, methicillin-resistant Staphylococcus aureus 1130 assessed as time required to induce post antibiotic sub-MIC effect at 0.4 times MIC […] by plate counting method. It is filed as functional. In a few lines:
as §1

The subject of assay [17] is Staphylococcus aureus. In words: Antimicrobial activity against heterogenous vancomycin-intermediate-, methicillin-resistant Staphylococcus aureus 618 by microdilution method. Type of assay: functional. For orientation: Broth dilution looks for growth in wells or tubes with falling amounts of substance.
For assay [18], the system named is Streptococcus agalactiae. In words: Antimicrobial activity against Streptococcus agalactiae HMC 5 assessed as time required to induce sub-MIC effect at 0.2 times MIC exposed for 2 hrs by plate counting method. Type of assay: functional. A digest of the protocol: as §2
In assay [19] the test system is Staphylococcus aureus. In words: Antimicrobial activity against heterogenous vancomycin-intermediate-, methicillin-resistant Staphylococcus aureus 873 assessed as time required to induce post antibiotic sub-MIC effect at 0.2 times MIC pre-exposed to Telavancin […] by plate counting method. Type of assay: functional. In a few lines: as §4
Assay [20] deals with Staphylococcus aureus. In words: Antimicrobial activity against vancomycin-resistant-, methicillin-resistant Staphylococcus aureus 510 assessed as time required to induce sub-MIC effect at 0.4 times MIC exposed for 2 hrs by plate counting method. Type of assay: functional. In a few lines: as §3

With `CCCCCCCCCCNCCN[C@@]1(C)C[C@H](O[C@H]2[C@H](Oc3c4cc5cc3Oc3ccc(cc3Cl)[C@@H](O)[C@@H](NC(=O)[C@@H](CC(C)C)NC)C(=O)N[C@@H](CC(N)=O)C(=O)N[C@H]5C(=O)N[C@H]3C(=O)N[C@H](C(=O)N[C@H](C(=O)O)c5cc(O)c(CNCP(=O)(O)O)c(O)c5-c5cc3ccc5O)[C@H](O)c3ccc(c(Cl)c3)O4)O[C@H](CO)[C@@H](O)[C@@H]2O)O[C@@H](C)[C@H]1O` [TELAVANCIN], the PAE in [1] is 1.5 h; in assay [2], above 10.5 h; in assay [3], 8.8 h; in [4], 0.7 h; in assay [5] it was 3.6 h; in assay [7], 7.7 h. The PAE was determined as 10.3 h in [8]; 0.4 h in [9]; 0 h in assay [10]; 1.2 h in [12]; 5.7 h in assay [13]; 5.6 h in assay [14]. Further, the PAE is above 10.7 h in [15]; above 10 h in assay [16]; 0.2 h in assay [18]; 3.6 h in assay [19]; 3.6 h in assay [20]. Besides, the results for the minimal inhibitory concentration (MIC) in assay [6], in assay [11] and in assay [17] were 0.25 µg/mL (≈ 0.142 µM), 0.12 µg/mL (≈ 0.0684 µM) and 0.12 µg/mL (≈ 0.0684 µM), respectively.

(Values after ChEMBL document CHEMBL1629663, “Postantibiotic effects of telavancin against 16 gram-positive organisms” (Antimicrob Agents Chemother, 2009).)
